The results in this text go back to ChEMBL document CHEMBL1133431, “1,3-Diarylcycloalkanopyrazoles and diphenyl hydrazides as selective inhibitors of cyclooxygenase-2” (Bioorg Med Chem Lett, 2000).

The target of assay [1] is Prostaglandin G/H synthase 1 (Homo sapiens, UniProt P23219). Put plainly: Inhibitory activity against human prostaglandin G/H synthase 1 in platelet-rich plasma measured by the presence of thromboxane A2. Put shortly:
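Human peripheral blood drawn into heparin; platelet-rich plasma collected by centrifugation (200×g, 20 min, room temperature) and diluted 1:20 in 0.9% NaCl. Compound or vehicle preincubated 15 min at 37 °C, then stimulated with calcium ionophore A-23187 (free acid) for 15 min at 37 °C, then chilled on ice 5 min. Supernatant thromboxane B2 measured by radioimmunoassay.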

The target of assay [2] is T1, Prostaglandin G/H synthase 2 (Homo sapiens, UniProt P35354).
T1 sequence (P35354 whole entry): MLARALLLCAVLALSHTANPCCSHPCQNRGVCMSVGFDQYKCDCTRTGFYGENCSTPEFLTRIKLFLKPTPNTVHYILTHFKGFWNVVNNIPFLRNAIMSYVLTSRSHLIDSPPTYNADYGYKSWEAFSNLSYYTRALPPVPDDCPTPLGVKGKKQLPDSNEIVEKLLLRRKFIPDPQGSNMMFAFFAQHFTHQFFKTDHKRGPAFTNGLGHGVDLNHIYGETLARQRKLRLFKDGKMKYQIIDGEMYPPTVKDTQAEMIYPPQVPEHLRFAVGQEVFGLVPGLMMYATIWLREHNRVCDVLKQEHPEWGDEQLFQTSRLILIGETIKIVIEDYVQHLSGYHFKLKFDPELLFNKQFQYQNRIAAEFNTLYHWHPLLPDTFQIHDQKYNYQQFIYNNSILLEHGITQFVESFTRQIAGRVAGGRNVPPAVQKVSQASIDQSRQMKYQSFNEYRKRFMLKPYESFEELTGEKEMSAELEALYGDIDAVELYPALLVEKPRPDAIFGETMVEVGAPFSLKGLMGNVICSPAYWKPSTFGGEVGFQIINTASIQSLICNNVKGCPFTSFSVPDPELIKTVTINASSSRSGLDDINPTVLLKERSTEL
Put plainly: Inhibitory activity against human prostaglandin G/H synthase 2 in ECV-304 cells measured by the presence of PGE-2. The format is cell-based.

SMILES strings stand for the structures. pIC50: −log10 of the molar value.

Chain of Prostaglandin G/H synthase 1 (P23219 whole entry): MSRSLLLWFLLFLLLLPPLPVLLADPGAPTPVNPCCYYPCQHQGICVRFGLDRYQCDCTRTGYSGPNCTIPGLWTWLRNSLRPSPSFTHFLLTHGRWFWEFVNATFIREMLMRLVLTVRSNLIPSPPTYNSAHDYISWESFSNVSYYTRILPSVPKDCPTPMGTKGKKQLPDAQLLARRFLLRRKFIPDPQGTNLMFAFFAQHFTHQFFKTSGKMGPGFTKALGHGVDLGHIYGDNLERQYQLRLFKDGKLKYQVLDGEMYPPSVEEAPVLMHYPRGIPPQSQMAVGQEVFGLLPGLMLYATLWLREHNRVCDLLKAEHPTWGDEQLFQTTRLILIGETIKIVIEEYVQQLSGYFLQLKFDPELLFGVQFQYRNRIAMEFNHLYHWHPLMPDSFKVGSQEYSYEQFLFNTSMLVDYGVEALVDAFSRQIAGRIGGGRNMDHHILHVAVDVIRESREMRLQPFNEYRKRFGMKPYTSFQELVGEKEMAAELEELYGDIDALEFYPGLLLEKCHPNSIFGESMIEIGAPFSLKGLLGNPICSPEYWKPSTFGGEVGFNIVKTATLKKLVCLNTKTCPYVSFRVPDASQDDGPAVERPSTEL

By pIC50 is commonly meant −log10 of the IC50, conventionally taken in molar units. On to `Cc1ccc(NNC(=O)c2ccc(Cl)cc2)cc1`, for which the pIC50 was less than 5.00 in assay [1] and 8.00 in assay [2].
With `Clc1ccc(-c2nn(-c3ccc(Cl)cc3)c3c2CCCCC3)cc1`, the pIC50 in assay [1] is less than 5.00.
On to `CS(=O)(=O)c1ccc(NNC(=O)c2ccc(Cl)cc2)cc1`, for which the pIC50 in assay [1] and in assay [2] was less than 5.00 throughout.
In the case of `COc1ccc(C(=O)NNc2ccc(Cl)cc2)cc1`, the pIC50 in assay [1] was less than 5.00; in assay [2] it was 6.33.
The matching figures for `CS(=O)(=O)c1ccc(-n2nc(-c3ccc(F)cc3)c3c2CCCC3)cc1`: less than 5.00 and less than 5.00.
The like results for `CS(=O)(=O)c1ccc(NNC(=O)c2ccccc2)cc1` were, in that order, less than 5.00 and less than 5.00.
Turning to `COc1ccc(-n2nc(-c3ccc(Cl)cc3)c3c2CCCCC3)cc1`, the pIC50 in assay [1] was less than 5.00.
With `COc1ccc(-n2nc(-c3ccc(Cl)cc3)c3c2CCC(NOC(C)=O)C3)cc1` (configuration not stated), the pIC50 in assay [1] and in assay [2] was less than 5.00 in each case.
For `CS(=O)(=O)c1ccc(-n2nc(-c3ccc(Cl)cc3)c3c2CCCC3)cc1`, the pIC50 in assay [1] and in assay [2] was less than 5.00 in each case.
As to `COc1ccc(-n2nc(-c3ccc(Cl)cc3)c3c2CCC(O)C3)cc1` (configuration not stated), the figures for the pIC50 in assay [1] and in assay [2] were less than 5.00 and 6.34, respectively.
As for `Cc1ccc(-n2nc(-c3ccc(Cl)cc3)c3c2CCCCC3)cc1`, the pIC50 in assay [1] was less than 5.00.
Take `Cc1ccc(NNC(=O)c2ccccc2)cc1`: the figures for the pIC50 in assay [1] and in assay [2] were less than 5.00 and 6.48, respectively.
Take `COc1ccc(C(=O)NNc2ccccc2)cc1`: the pIC50 in assay [1] and in assay [2] was less than 5.00 in each case.
As to `O=C(NNc1ccccc1)c1ccc(Cl)cc1`, the pIC50 in assay [1] was less than 5.00; in assay [2] it was 6.48.
For `COc1ccc(-n2nc(-c3ccc(Cl)cc3)c3c2CCC(N(O)C(C)=O)C3)cc1` (configuration not stated), the pIC50 in assay [1] is less than 5.00; in assay [2] it was 5.62.
With `COc1ccc(NNC(=O)c2ccc(Cl)cc2)cc1`, the pIC50 is less than 5.00 in assay [1] and 6.89 in assay [2].
Turning to `COc1ccc(NNC(=O)c2ccccc2)cc1`, the pIC50 in assay [1] is less than 5.00; in assay [2], 6.74.
The like results for `O=C(NNc1ccc(Cl)cc1)c1ccccc1` were, in that order, less than 5.00 and 6.28.
`COc1ccc(-n2nc(-c3ccc(Cl)cc3)c3c2CCC(F)C3)cc1` (configuration not stated): the negative logarithm of the IC50 (pIC50) in assay [1] was less than 5.00.
Take `Clc1ccc(-c2nn(-c3ccc(Cl)cc3)c3c2CCC3)cc1`: the pIC50 in assay [1] and in assay [2] was less than 5.00 in each case.
For `c1ccc(-c2nn(-c3ccccc3)c3c2CCC3)cc1`, the pIC50 in assay [1] was less than 5.00.
Consider `CS(=O)(=O)c1ccc(-n2nc(-c3ccc(Cl)cc3)c3c2CCCCC3)cc1`, for which the pIC50 in assay [2] was less than 5.00.
`O=C(NNc1ccc(Cl)cc1)c1ccc(Cl)cc1`: the pIC50 in assay [1] was less than 5.00; in assay [2], 6.47.
The matching figures for `O=C(NNc1ccccc1)c1ccccc1`: less than 5.00 and 5.00.
